# Measurements collected from several papers.
# Target: Phosphatidylinositol 4-phosphate 3-kinase C2 domain-containing subunit alpha (PIK3C2A, Homo sapiens, UniProt O00443)
# Mode: inhibitor
SMILES,effect on,technique,concentration,measurement,result
Cc1ccc(NC(=O)c2ccc(C)c(C(F)(F)F)c2)cc1C#Cc1nn(C2CCC(O)CC2)c2ncnc(N)c12 (stereo not drawn),cell-free assay,,10 µM,remaining signal,92%
O=C(CSc1nc2nccnc2c(=O)n1CCc1ccccc1)Nc1ccccc1,enzyme activity,,10 µM,inhibition,93%
Cc1cc(NC(=O)c2cccc3cc(-c4cccc5[nH]nc(N)c45)ccc23)ccc1F,enzyme activity,,0.1 µM,activity vs control,108%
COc1cc(Cl)c(C(=O)N[C@@H](CN[C@H]2CC[C@@H](N)CC2)Cc2ccc(C#N)cc2)cc1-c1ccc(CN[C@H](C)c2ccc(C)cc2)o1,enzyme activity,,1 µM,remaining activity,93%
CC(C)CCn1c(SCC(=O)Nc2ccccc2C(F)(F)F)nc2nccnc2c1=O,enzyme activity,,10 µM,inhibition,84%
CN1CC(Oc2cnc(C#N)cc2-c2ccn3nc(NC(=O)C4CC4)cc3c2)C1,enzyme activity,,1 µM,inhibition,-4%
C=CC(=O)Nc1cc(Nc2nccc(Nc3cc(Cl)c(F)cc3C(C)(C)O)n2)c(OC)cc1N1CC[C@@H](N(C)C)C1,enzyme activity,,1 µM,inhibition,-2%
Cc1ccc(C(=O)NCc2ccsc2)cc1C#Cc1cn(C(C)C)c2ncnc(N)c12,enzyme activity,,1 µM,activity vs control,98%
Cc1cnc(NC2CCOCC2)nc1-n1cnc(C(=O)NC(CN)c2cc(F)cc(Cl)c2)c1 (stereo not drawn),enzyme activity,radiometric,1 µM,remaining activity,100%
